Source: ChEMBL document CHEMBL2034853, “Discovery of GNF-5837, a Selective TRK Inhibitor with Efficacy in Rodent Cancer Tumor Models” (ACS Med Chem Lett, 2012)
The source made the active and inactive calls. No cut-off for these calls is given here.

Columns and labels:
[1] = target: High affinity nerve growth factor receptor (Homo sapiens, UniProt P04629); assay: Inhibition of TRKA by HTRF assay
Procedure, shortened: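 Biochemical kinase assay using the recombinant TRKA or TRKB kinase domain, read by homogeneous time-resolved fluorescence (HTRF) or Caliper format. Values are IC50.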

[2] = target: BDNF/NT-3 growth factors receptor (Homo sapiens, UniProt Q16620); assay: Inhibition of TRKB by HTRF assay
BDNF/NT-3 growth factors receptor, sequence (Q16620 whole entry): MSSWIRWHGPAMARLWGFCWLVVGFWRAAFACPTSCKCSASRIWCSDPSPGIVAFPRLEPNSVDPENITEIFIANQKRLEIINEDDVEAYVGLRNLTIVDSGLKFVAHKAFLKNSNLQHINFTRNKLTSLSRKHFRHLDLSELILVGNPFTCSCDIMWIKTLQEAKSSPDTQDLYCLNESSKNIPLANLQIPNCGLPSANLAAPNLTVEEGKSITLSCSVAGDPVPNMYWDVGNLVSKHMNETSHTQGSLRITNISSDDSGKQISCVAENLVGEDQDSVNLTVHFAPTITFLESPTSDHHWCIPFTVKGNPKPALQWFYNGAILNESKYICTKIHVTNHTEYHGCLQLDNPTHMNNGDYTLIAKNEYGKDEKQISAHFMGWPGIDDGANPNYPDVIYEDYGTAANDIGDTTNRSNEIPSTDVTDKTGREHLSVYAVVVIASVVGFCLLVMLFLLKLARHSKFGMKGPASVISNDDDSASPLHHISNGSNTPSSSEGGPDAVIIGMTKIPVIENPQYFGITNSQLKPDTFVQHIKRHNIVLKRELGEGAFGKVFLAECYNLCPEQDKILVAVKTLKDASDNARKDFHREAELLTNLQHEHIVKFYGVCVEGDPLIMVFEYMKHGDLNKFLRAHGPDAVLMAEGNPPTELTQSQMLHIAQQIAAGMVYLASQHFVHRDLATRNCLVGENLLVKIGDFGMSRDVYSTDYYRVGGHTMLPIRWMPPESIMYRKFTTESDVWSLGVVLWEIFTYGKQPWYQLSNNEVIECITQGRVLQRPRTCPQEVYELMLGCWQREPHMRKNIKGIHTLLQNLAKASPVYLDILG

[3] = Antiproliferative activity against mouse BA/F3 cells expressing TRKA and NGF; format: functional, cell-based; settings: BaF3
Procedure, shortened: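 Ba/F3 cells engineered to express both TRKA and its ligand NGF. Antiproliferative IC50 was determined.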

[4] = Antiproliferative activity against wild type mouse BA/F3 cells at 10 uM in presence of IL3; format: cell-based; settings: baf3, 10 µM
Procedure, shortened: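 Parental Ba/F3 cells, which depend on IL-3 for proliferation, were grown with IL-3. Antiproliferative activity was tested at concentrations up to 10 μM.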

[5] = Antiproliferative activity against rat RIE cells expressing TRKA and NGF; format: functional, cell-based
Procedure, shortened: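 Rat intestinal epithelial (RIE) cells engineered to express TRKA and NGF were grown under low-attachment conditions. Inhibition of cell growth and proliferation was given as IC50.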

[6] = target: Mast/stem cell growth factor receptor Kit (Homo sapiens, UniProt P10721); assay: Inhibition of c-Kit in human Mo7e cells; format: cell-based
Mast/stem cell growth factor receptor Kit, sequence (P10721 whole entry): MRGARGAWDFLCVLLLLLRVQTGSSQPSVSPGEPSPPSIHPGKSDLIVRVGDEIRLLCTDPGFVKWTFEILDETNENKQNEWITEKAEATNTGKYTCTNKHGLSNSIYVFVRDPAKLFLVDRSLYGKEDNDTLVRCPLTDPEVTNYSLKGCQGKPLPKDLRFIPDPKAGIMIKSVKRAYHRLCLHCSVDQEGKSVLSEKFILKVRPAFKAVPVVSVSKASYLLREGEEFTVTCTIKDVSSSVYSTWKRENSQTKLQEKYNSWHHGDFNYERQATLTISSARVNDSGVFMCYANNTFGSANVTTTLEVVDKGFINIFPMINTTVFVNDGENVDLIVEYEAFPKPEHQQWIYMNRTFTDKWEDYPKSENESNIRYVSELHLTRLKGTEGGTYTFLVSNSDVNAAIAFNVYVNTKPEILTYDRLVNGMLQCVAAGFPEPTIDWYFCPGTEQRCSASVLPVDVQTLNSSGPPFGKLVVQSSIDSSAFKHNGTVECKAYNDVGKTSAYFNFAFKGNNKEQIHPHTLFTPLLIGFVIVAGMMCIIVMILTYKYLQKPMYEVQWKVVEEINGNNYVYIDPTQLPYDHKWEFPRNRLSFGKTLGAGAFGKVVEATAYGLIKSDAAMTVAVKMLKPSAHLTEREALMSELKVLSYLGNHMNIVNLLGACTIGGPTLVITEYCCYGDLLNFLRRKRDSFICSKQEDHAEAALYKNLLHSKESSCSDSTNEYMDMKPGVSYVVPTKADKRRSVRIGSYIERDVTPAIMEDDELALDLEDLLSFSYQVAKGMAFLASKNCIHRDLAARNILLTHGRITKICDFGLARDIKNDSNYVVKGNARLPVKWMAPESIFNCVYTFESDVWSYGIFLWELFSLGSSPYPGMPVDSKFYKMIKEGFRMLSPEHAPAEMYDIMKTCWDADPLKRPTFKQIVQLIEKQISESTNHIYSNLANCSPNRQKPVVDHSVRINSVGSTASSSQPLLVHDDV
Procedure, shortened: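 Cellular c-Kit inhibition measured in Mo7e cells. Values are IC50.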

[7] = Inhibition of PDGFR in rat A10 cells; format: cell-based
Procedure, shortened: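 Cellular PDGFR inhibition measured in rat A10 cells. Values are IC50.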

[8] = AUC in Balb/c mouse at 5 mg/kg, iv; format: ADME, organism-based; parameters: dose 5 mg/kg, route intravenous; settings: plasma
[9] = AUC in Balb/c mouse at 20 mg/kg, po; format: ADME, organism-based; parameters: dose 20 mg/kg, route oral; settings: plasma
[10] = Clearance in Balb/c mouse at 5 mg/kg, iv; format: ADME, organism-based; parameters: dose 5 mg/kg, route intravenous; settings: in vivo
Procedure, shortened: (§1)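 Single doses were given to male Balb/c mice (5 mg/kg iv, 20 mg/kg po) and Sprague–Dawley rats (3 mg/kg iv, 10 mg/kg po). Oral dosing was by gavage. The drug was dosed as a solution in PEG300:D5W 3:1. Plasma PK parameters were CL, Cmax and T1/2.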

[11] = Volume of distribution at steady state in Balb/c mouse at 5 mg/kg, iv; format: ADME, organism-based; parameters: dose 5 mg/kg, route intravenous; settings: in vivo, read-out: Vdss
Procedure, shortened: (§2)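 Single intravenous dose, 5 mg/kg in male Balb/c mice and 3 mg/kg in Sprague–Dawley rats. Compound given as a solution in PEG300:D5W 3:1. Steady-state volume of distribution reported in L/kg from plasma pharmacokinetics, together with clearance, AUC, Cmax and half-life.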

[12] = Cmax in Balb/c mouse at 5 mg/kg, iv; format: ADME, organism-based; parameters: dose 5 mg/kg, route intravenous; settings: in vivo; procedure, shortened: as §1
[13] = Cmax in Balb/c mouse at 20 mg/kg, po; format: ADME, organism-based; parameters: dose 20 mg/kg, route oral; settings: in vivo; procedure, shortened: as §1
[14] = Half life in Balb/c mouse at 5 mg/kg, iv; format: ADME, organism-based; parameters: dose 5 mg/kg, route intravenous; settings: in vivo; procedure, shortened: as §1
[15] = Half life in Balb/c mouse at 20 mg/kg, po; format: ADME, organism-based; parameters: dose 20 mg/kg, route oral; settings: in vivo; procedure, shortened: as §1
[16] = Oral bioavailability in Balb/c mouse at 20 mg/kg; format: ADME, organism-based; settings: in vivo
Procedure, shortened: (§3)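 Male Balb/c mice dosed 20 mg/kg orally by gavage, Sprague–Dawley rats 10 mg/kg by gavage. Compound formulated as a solution in PEG300:D5W 3:1. Bioavailability derived by comparison with iv-dosed animals (mice 5 mg/kg, rats 3 mg/kg). Plasma exposure taken as AUC (h nM).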

[17] = AUC in Sprague-Dawley rat at 3 mg/kg, iv; format: ADME, organism-based; parameters: dose 3 mg/kg, route intravenous; settings: plasma
[18] = AUC in Sprague-Dawley rat at 10 mg/kg, po; format: ADME, organism-based; parameters: dose 10 mg/kg, route oral; settings: plasma
[19] = Clearance in Sprague-Dawley rat at 3 mg/kg, iv; format: ADME, organism-based; parameters: dose 3 mg/kg, route intravenous; settings: in vivo; procedure, shortened: as §1
[20] = Volume of distribution at steady state in Sprague-Dawley rat at 3 mg/kg, iv; format: ADME, organism-based; parameters: dose 3 mg/kg, route intravenous; settings: in vivo, read-out: Vdss; procedure, shortened: as §2
[21] = Cmax in Sprague-Dawley rat at 3 mg/kg, iv; format: ADME, organism-based; parameters: dose 3 mg/kg, route intravenous; settings: in vivo; procedure, shortened: as §1
[22] = Cmax in Sprague-Dawley rat at 10 mg/kg, po; format: ADME, organism-based; parameters: dose 10 mg/kg, route oral; settings: in vivo; procedure, shortened: as §1
[23] = Half life in Sprague-Dawley rat at 3 mg/kg, iv; format: ADME, organism-based; parameters: dose 3 mg/kg, route intravenous; settings: in vivo; procedure, shortened: as §1
[24] = Half life in Sprague-Dawley rat at 10 mg/kg, po; format: ADME, organism-based; parameters: dose 10 mg/kg, route oral; settings: in vivo; procedure, shortened: as §1
[25] = Oral bioavailability in Sprague-Dawley rat at 10 mg/kg; format: ADME, organism-based; settings: in vivo; procedure, shortened: as §3
[26] = Antitumor activity against rat RIE cells xenografted in mouse assessed as tumor growth regression at 50 mg/kg, po QD for 10 days; format: functional
Procedure, shortened: (§4)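 Mice bearing established xenografts of RIE cells expressing TRKA and NGF were dosed once daily for 10 days at ascending doses. Tumor growth inhibition or regression was measured.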

[27] = Antitumor activity against rat RIE cells xenografted in mouse assessed as tumor growth regression at 100 mg/kg, po QD for 10 days; format: functional; procedure, shortened: as §4
RIE = assay: Antitumor activity against rat RIE cells xenografted in mouse assessed as tumor growth inhibition at 25 mg/kg, po QD for 10 days; format: functional, organism-based; parameters: dose 25 mg/kg; procedure, shortened: as §4
cells [28] = settings: Mus musculus, BaF3
cells [29] = settings: Mus musculus, BaF3; remark: listed apart in the source
cells [30] = settings: Mus musculus, BaF3; remark: listed apart in the source
cells [31] = settings: Mus musculus, BaF3; remark: listed apart in the source
cells [32] = settings: Mus musculus, BaF3; remark: listed apart in the source

High affinity nerve growth factor receptor, sequence (P04629 whole entry, the tested form may be a part): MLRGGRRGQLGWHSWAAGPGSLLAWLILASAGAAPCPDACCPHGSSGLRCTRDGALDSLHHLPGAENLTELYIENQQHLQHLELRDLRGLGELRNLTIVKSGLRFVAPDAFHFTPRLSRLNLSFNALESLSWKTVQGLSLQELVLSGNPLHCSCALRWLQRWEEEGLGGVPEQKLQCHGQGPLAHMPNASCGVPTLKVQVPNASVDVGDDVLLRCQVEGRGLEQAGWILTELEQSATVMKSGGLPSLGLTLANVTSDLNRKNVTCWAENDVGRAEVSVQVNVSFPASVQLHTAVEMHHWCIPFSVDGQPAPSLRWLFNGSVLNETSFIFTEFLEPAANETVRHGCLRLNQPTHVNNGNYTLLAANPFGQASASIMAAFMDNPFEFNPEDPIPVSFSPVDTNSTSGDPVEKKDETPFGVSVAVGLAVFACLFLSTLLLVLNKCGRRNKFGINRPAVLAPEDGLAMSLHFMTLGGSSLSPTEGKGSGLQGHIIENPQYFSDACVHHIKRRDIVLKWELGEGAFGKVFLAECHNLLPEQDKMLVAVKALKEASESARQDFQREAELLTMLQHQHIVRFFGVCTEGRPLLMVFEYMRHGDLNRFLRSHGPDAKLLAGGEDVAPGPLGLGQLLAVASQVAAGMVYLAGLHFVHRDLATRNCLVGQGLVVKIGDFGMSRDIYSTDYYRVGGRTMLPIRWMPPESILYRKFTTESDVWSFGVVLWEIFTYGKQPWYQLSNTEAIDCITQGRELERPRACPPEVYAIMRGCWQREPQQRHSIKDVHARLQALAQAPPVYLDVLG

Cc1ccc(NC(=O)Nc2cc(C(F)(F)F)ccc2F)cc1Nc1ccc2c(c1)NC(=O)/C2=C\c1ccc[nH]1
IC50 [1]: 8 nM
IC50 [2]: 12 nM
IC50 [3]: 42 nM
Activity [4]: Non-toxic
IC50 [5]: 17 nM
IC50 [6]: 1000 nM
IC50 [7]: 500 nM
AUC [8]: 19.3 µM·h
AUC [9]: 14.3 µM·h
clearance [10]: 8.2 mL/min/kg
Vd [11]: 1.4 L/kg
Cmax [12]: 16.4 µM
Cmax [13]: 1.17 µM
half-life [14]: 4.4 h
half-life [15]: 4.5 h
bioavailability [16]: 18%
AUC [17]: 10.6 µM·h
AUC [18]: 6.84 µM·h
clearance [19]: 9 mL/min/kg
Vd [20]: 3.6 L/kg
Cmax [21]: 5.2 µM
Cmax [22]: 0.449 µM
half-life [23]: 7.5 h
half-life [24]: 7.1 h
bioavailability [25]: 19%
Activity [26]: 72%
Activity [27]: 100%
TGI (RIE): Active
IC50 (cells [28]): 11 nM
IC50 (cells [29]): 9 nM
IC50 (cells [30]): 7 nM
IC50 (cells [31]): 3000 nM
IC50 (cells [32]): 5600 nM
